Measured values from article PMC4567957 (Bioorganic & medicinal chemistry letters, 2015).
Entries after “also recorded” stand apart in the source; their conditions may differ. Starred links: 1 amine or outer side, 2 acyl side, 3 side chain; linkers in the order of their positions; H or OH if unused. Positions of bridges follow the written chain, without caps; N, C: chain ends. Non-standard residues stand in square brackets, D forms with d. Residues, ends and D or L forms follow the SMILES beside them. *: point of attachment. CH2CONHCH2CH2NHCOCH2 = O=C(C[*:1])NCCNC(=O)C[*:2]; Propanoyl(3,3-Ph2) = O=C(CC(c1ccccc1)c1ccccc1)*; Pyridine(2,6-diCH2) = c1cc(C[*:1])nc(C[*:2])c1; X2 = O=C(CC(c1ccccc1)(c1ccccc1)c1ccccc1)*; Dip = N[C@H](C(=O)O)C(c1ccccc1)c1ccccc1; X1 = CCCCCCCCCCCCCCCC(=O)NCCOCCOCCN*; mXylylene = c1cc(C[*:1])cc(C[*:2])c1; oXylylene = c1ccc(C[*:2])c(C[*:1])c1; NH(CH2CH2O)2CH2CH2NH2 = NCCOCCOCCN*; pXylylene = c1cc(C[*:2])ccc1C[*:1]; Mpa = O=C(O)CCS

Experiments:
[1] = molecular target: T1, human ferroportin-GFP (Homo sapiens, UniProt Q9NP59); experiment: In vitro ferroportin; format: cell-based; details: for times less active than mHS5: versus mHS5; for bioactivity in Fpn degradation assay (in words): result in words, see Table 1
T1 sequence (Q9NP59 1-571): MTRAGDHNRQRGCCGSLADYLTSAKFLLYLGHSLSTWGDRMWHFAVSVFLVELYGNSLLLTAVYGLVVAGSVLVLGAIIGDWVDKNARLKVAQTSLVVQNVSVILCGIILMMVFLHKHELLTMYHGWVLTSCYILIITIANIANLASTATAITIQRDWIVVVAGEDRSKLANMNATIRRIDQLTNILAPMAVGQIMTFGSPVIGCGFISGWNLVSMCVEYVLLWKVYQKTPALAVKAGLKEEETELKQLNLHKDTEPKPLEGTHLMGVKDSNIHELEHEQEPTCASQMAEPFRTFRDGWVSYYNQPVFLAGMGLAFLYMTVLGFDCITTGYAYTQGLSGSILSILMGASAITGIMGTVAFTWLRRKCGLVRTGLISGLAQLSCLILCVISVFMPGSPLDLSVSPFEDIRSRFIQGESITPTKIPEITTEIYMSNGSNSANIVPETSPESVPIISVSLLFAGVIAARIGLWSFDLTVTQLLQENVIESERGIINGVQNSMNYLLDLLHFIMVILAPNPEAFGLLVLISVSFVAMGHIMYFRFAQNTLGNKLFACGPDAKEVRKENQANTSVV

[2] = Plasma stability in freshly prepared mouse plasma; format: in vitro ADME; details: 25 μM, 37 °C
Procedure, shortened: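 Test compound, from a 10 mM DMSO stock, spiked into freshly prepared mouse plasma (final 25 μM) and incubated at 37 °C. Aliquots taken at set time points were quenched in DMSO/acetonitrile (1:1) with 0.1% TFA and centrifuged (13000 rpm, 10 min). Supernatants were analysed by triple-quadrupole LC/MS against a peptide internal standard to follow remaining intact peptide over time.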

[3] = test system: C57BL/6 mice; format: in vivo, mouse; details: subcutaneous, 50–200 nmoles, 24h post-injection

CC(=O)N[C@H]1CSCc2ccccc2CSC[C@@H](C(N)=O)NC(=O)[C@H](Cc2ccccc2)NC(=O)[C@H](CCCNC(=N)N)NC(=O)[C@H](CS)NC(=O)[C@H](CCCNC(=N)N)NC(=O)[C@@H]2CCCN2C(=O)[C@H](Cc2ccccc2)NC1=O [mHS6] (Ac-CFPRCRFC-NH2; linker 1-8 via oXylylene; N-terminus and C-terminus assumed)
times less active than mHS5 [1]: approximately 2 times

CC(=O)N[C@H]1CSCc2ccc(cc2)CSC[C@@H](C(N)=O)NC(=O)[C@H](Cc2ccccc2)NC(=O)[C@H](CCCNC(=N)N)NC(=O)[C@H](CS)NC(=O)[C@H](CCCNC(=N)N)NC(=O)[C@@H]2CCCN2C(=O)[C@H](Cc2ccccc2)NC1=O [mHS4] (Ac-CFPRCRFC-NH2; linker 1-8 via pXylylene (inferred))
times less active than mHS5 [1]: approximately 2 times

CC(=O)N[C@H]1CSCc2cccc(c2)CSC[C@@H](C(N)=O)NC(=O)[C@H](Cc2ccccc2)NC(=O)[C@H](CCCNC(=N)N)NC(=O)[C@H](CS)NC(=O)[C@H](CCCNC(=N)N)NC(=O)[C@@H]2CCCN2C(=O)[C@H](C(c2ccccc2)c2ccccc2)NC1=O [mHS15] (Ac-C[Dip]PRCRFC-NH2; linker 1-8 via mXylylene; N-terminus and C-terminus assumed)
increase in potency (4Phe→Dpa) ([1]; mHS5 versus mHS15): 5 ×

CC(=O)N[C@@H](CS)C(=O)N[C@@H](Cc1ccccc1)C(=O)N1CCC[C@H]1C(=O)N[C@@H](CCCNC(=N)N)C(=O)N[C@@H](CS)C(=O)N[C@@H](CCCNC(=N)N)C(=O)N[C@@H](Cc1ccccc1)C(=O)N[C@@H](CS)C(N)=O [mHS1] (Ac-CFPRCRFC-NH2; N-terminus and C-terminus assumed)
EC50 [1]: > 600 nM
time within which degraded in plasma [2]: ≤ 6 h

N=C(N)NCCC[C@@H]1NC(=O)[C@@H](NC(=O)CC(c2ccccc2)(c2ccccc2)c2ccccc2)CSCc2cccc(c2)CSC[C@@H](C(N)=O)NC(=O)[C@H](Cc2ccccc2)NC(=O)[C@H](CCCNC(=N)N)NC(=O)[C@H](CS)NC1=O [mHS19] (X2-CRCRFC-NH2; linker 1-6 via mXylylene; C-terminus assumed)
EC50 [1]: ~100 nM
fold less potent than mHS15 ([1]; versus mHS15): approximately 2 ×

CC(=O)N[C@H]1CSCC(=O)NCCNC(=O)CSC[C@@H](C(N)=O)NC(=O)[C@H](Cc2ccccc2)NC(=O)[C@H](CCCNC(=N)N)NC(=O)[C@H](CS)NC(=O)[C@H](CCCNC(=N)N)NC(=O)[C@@H]2CCCN2C(=O)[C@H](Cc2ccccc2)NC1=O [mHS2] (Ac-CFPRCRFC-NH2; linker 1-8 via CH2CONHCH2CH2NHCOCH2; N-terminus and C-terminus assumed)
bioactivity in Fpn degradation assay (in words) [1]: inactive

CC(=O)N[C@H]1CSCc2cccc(n2)CSC[C@@H](C(N)=O)NC(=O)[C@H](Cc2ccccc2)NC(=O)[C@H](CCCNC(=N)N)NC(=O)[C@H](CS)NC(=O)[C@H](CCCNC(=N)N)NC(=O)[C@@H]2CCCN2C(=O)[C@H](Cc2ccccc2)NC1=O [mHS7] (Ac-CFPRCRFC-NH2; linker 1-8 via Pyridine(2,6-diCH2); N-terminus and C-terminus assumed)
bioactivity in Fpn degradation assay (in words) [1]: inactive

N=C(N)NCCC[C@@H]1NC(=O)[C@H](CS)NC(=O)[C@H](CCCNC(=N)N)NC(=O)[C@@H]2CCCN2C(=O)[C@H](C(c2ccccc2)c2ccccc2)NC(=O)CCSCc2cccc(c2)CSC[C@@H](C(=O)NCCOCCOCCN)NC(=O)[C@H](Cc2ccccc2)NC1=O [mHS23] ([Mpa][Dip]PRCRFC-{NH(CH2CH2O)2CH2CH2NH2}; linker 1-8 via mXylylene (inferred))
times more active than mHS22 ([1]; versus AcNH-containing mHS22): approximately 2 times

CCCCCCCCCCCCCCCC(=O)NCCOCCOCCNC(=O)[C@@H]1CSCc2cccc(c2)CSC[C@H](NC(=O)CC(c2ccccc2)c2ccccc2)C(=O)N[C@@H](CCCNC(=N)N)C(=O)N[C@@H](CS)C(=O)N[C@@H](CCCNC(=N)N)C(=O)N[C@@H](Cc2ccccc2)C(=O)N1 [mHS26] ({Propanoyl(3,3-Ph2)}-CRCRFC-X1; linker 1-6 via mXylylene; N-terminus and C-terminus assumed)
fold less potent than parental minihepcidin PR73 ([1]; ratio of EC50 versus PR73): 12.5 ×
in vivo activity (decrease in serum iron) [3]: no desired biological effect; also recorded: no in vivo potency
plasma stability compared with PR73 [2]: slightly more resistant to plasma driven degradation

CCCCCCCCCCCCCCCCNC(=O)CN(CC(N)=O)C(=O)CCCCCNC(=O)[C@@H]1CSCc2cccc(c2)CSC[C@H](NC(C)=O)C(=O)N[C@@H](C(c2ccccc2)c2ccccc2)C(=O)N2CCC[C@H]2C(=O)N[C@@H](CCCNC(=N)N)C(=O)N[C@@H](CS)C(=O)N[C@@H](CCCNC(=N)N)C(=O)N[C@@H](Cc2ccccc2)C(=O)N1 [mHS17]
in vivo activity (decrease in serum iron) [3]: no desired biological effect; also recorded: no in vivo potency
